The source of these data is ChEMBL document CHEMBL1145339, “N1-Benzoyl-N2-[1-(1-naphthyl)ethyl]-trans-1,2-diaminocyclohexanes: Development of 4-chlorophenylcarboxamide (calhex 231) as a new calcium sensing receptor ligand demonstrating potent calcilytic activity” (J Med Chem, 2006).

Broadly, the IC50 is the midpoint of a concentration-inhibition curve. The term inhibition denotes the drop in the measured response relative to a control, in per cent.

What all share (assay type): functional, cell-based
Experiment [1] has as its target T1, Extracellular calcium-sensing receptor (Rattus norvegicus, UniProt P48442).
T1 sequence (P48442 whole entry): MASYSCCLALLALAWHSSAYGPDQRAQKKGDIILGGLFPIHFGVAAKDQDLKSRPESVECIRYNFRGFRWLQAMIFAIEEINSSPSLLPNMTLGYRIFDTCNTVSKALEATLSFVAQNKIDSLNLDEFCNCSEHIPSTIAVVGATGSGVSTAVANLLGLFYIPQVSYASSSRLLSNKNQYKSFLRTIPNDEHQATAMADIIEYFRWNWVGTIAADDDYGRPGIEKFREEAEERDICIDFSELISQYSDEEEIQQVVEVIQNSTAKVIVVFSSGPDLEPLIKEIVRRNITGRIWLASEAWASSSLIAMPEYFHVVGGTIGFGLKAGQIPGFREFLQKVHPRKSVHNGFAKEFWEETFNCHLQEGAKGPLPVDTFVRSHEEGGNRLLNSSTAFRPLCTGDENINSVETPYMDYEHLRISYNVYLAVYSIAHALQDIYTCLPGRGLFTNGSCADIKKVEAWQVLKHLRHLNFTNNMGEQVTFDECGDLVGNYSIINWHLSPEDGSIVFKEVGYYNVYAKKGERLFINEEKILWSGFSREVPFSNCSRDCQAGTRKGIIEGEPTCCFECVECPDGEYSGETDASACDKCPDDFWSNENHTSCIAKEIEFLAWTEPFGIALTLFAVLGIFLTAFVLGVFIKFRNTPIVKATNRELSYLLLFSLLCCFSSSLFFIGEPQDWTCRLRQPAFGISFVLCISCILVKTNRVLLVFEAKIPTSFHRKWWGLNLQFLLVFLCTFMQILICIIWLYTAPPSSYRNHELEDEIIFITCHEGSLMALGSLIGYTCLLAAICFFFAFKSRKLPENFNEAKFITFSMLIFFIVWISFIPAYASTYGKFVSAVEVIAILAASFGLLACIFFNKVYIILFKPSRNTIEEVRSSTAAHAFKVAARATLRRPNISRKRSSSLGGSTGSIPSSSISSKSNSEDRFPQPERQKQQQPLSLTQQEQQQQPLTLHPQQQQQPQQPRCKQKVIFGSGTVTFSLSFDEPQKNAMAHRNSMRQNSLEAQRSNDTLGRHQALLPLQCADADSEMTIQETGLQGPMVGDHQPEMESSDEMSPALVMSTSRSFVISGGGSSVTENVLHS
Nature of the experiment: Activity at rat CaSR in CHO cells assessed as inhibition of calcium ion-induced [3H]inositol phosphate accumulation. The method, boiled down: (§1)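 CHO cells stably transfected with rat CaSR, grown in basal Ham's F-12 (0.3 mM Ca2+, 0.6 mM Mg2+). Overnight labelling with myo-[3H]inositol (0.5 µCi/mL). Cells washed, then 15 min at 37°C in basal medium with 10 mM LiCl, then 30 min at 37°C with 9 mM Ca2+ plus compound (10 mM ethanol stock diluted in medium). Reaction stopped with HClO4; [3H]IP isolated by ion exchange.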

Experiment [2] has as its target T2, Extracellular calcium-sensing receptor (Rattus norvegicus) (UniProt P48442).
T2 sequence (whole entry): T1 sequence (P48442 whole entry)
In words: Activity at rat CaSR in CHO cells assessed as inhibition of calcium ion-induced [3H]inositol phosphate accumulation at 10 uM. The essentials: as §1

Experiment [3] deals with T2, Extracellular calcium-sensing receptor (Rattus norvegicus). Nature of the experiment: Activity at rat CaSR in CHO cells assessed as inhibition of calcium ion-induced [3H]inositol phosphate accumulation at 1 uM. The essentials:
as §1

Calls of active or inactive are those of the source. The calls are words filed in the database; no cut-off is given here.

Turning to `CC(C)(Cc1ccc2ccccc2c1)NC[C@@H](O)COc1cccc(Cl)c1C#N`, the IC50 in experiment [1] worked out at 460 nM. Moreover, the inhibition came out at 87% in experiment [2] and 77% in experiment [3].

Take `C[C@@H](N[C@H]1CCCC[C@@H]1NC(=O)c1ccc(OC(F)(F)F)cc1)c1cccc2ccccc12`: the concentration for half-maximal inhibition (IC50) in experiment [1] was determined as 250 nM. In addition, the inhibition in experiment [2] stood at 100%.

Take `C[C@@H](N[C@H]1CCCC[C@@H]1NS(=O)(=O)c1ccc(OC(F)(F)F)cc1)c1cccc2ccccc12`: the IC50 in experiment [1] turned out to be 2600 nM. Besides, the inhibition in experiment [2] stood at 90%.

In the case of `C[C@@H](N[C@@H]1CCCC[C@H]1NC(=O)c1ccc(OC(F)(F)F)cc1)c1cccc2ccccc12`, the concentration for half-maximal inhibition (IC50) in experiment [1] is 1700 nM. The inhibition in experiment [2] was 95%.

Take `COc1ccc(S(=O)(=O)N[C@@H]2CCCC[C@H]2NC(C)c2cccc3ccccc23)cc1` (some centres undefined): in experiment [1], the IC50 was 8000 nM. In addition, the inhibition in experiment [2] was determined as 62%; in experiment [3] it was 12%.

Take `CC(N[C@@H]1CCCC[C@H]1NS(=O)(=O)c1ccc(C(F)(F)F)cc1)c1cccc2ccccc12` (some centres undefined): the inhibition in experiment [2] amounted to 75%.

Turning to `CC(N[C@@H]1CCCC[C@H]1NS(=O)(=O)c1ccc(Cl)cc1)c1cccc2ccccc12` (some centres undefined), in experiment [2], the inhibition was found to be 73%.

For `C[C@@H](N[C@@H]1CCCC[C@H]1NS(=O)(=O)c1ccc(OC(F)(F)F)cc1)c1cccc2ccccc12`, the inhibition in experiment [2] was found to be 32%.

On to `C[C@H](N[C@@H]1CCCC[C@H]1NC(=O)c1ccc(OC(F)(F)F)cc1)c1cccc2ccccc12`, for which the inhibition in experiment [2] is 22%.

As to `C[C@H](N[C@@H]1CCCC[C@H]1NS(=O)(=O)c1ccc(OC(F)(F)F)cc1)c1cccc2ccccc12`, the inhibition result in experiment [2] is “inactive”.

For `C[C@H](N[C@H]1CCCC[C@@H]1NC(=O)c1ccc(OC(F)(F)F)cc1)c1cccc2ccccc12`, the inhibition entry in experiment [2] is “inactive”.

`C[C@H](N[C@H]1CCCC[C@@H]1NS(=O)(=O)c1ccc(OC(F)(F)F)cc1)c1cccc2ccccc12`: the inhibition in experiment [2] stood at 20%.

`CC(N[C@@H]1CCCC[C@H]1NS(=O)(=O)c1ccc(OC(F)(F)F)cc1)c1cccc2ccccc12` (relative stereo): the IC50 in experiment [1] worked out at 5400 nM. The inhibition was determined as 78% in experiment [2] and 8% in experiment [3].

On to `CC(N[C@@H]1CCCC[C@H]1NC(=O)c1ccc(OC(F)(F)F)cc1)c1cccc2ccccc12` (relative stereo), for which the IC50 in experiment [1] is 900 nM. In addition, the inhibition was 95% in experiment [2] and 50% in experiment [3].

Turning to `CC(N[C@@H]1CCCC[C@H]1NC(=O)Oc1ccccc1)c1cccc2ccccc12` (relative stereo), the inhibition in experiment [2] is 1%.

Consider `CC(N[C@@H]1CCCC[C@H]1NC(=O)c1cc2ccccc2[nH]1)c1cccc2ccccc12` (relative stereo), for which, in experiment [3], the inhibition stood at 33%.

Regarding `CC(N[C@@H]1CCCC[C@H]1NC(=O)c1ccc(Cl)c(Cl)c1)c1cccc2ccccc12` (relative stereo), the values for the inhibition in experiment [2] and in experiment [3] were 103% and 82%, respectively.

On to `CC(N[C@@H]1CCCC[C@H]1NC(=O)c1ccc(Cl)cc1)c1cccc2ccccc12` (relative stereo), for which the inhibition came out at 106% in experiment [2] and 90% in experiment [3].

Take `CC(N[C@@H]1CCCC[C@H]1NC(=O)c1ccccc1)c1cccc2ccccc12` (relative stereo): the inhibition turned out to be 78% in experiment [2] and 33% in experiment [3].

In the case of `CC(N[C@@H]1CCCC[C@H]1NC(=O)c1ccccc1C(F)(F)F)c1cccc2ccccc12` (relative stereo), the inhibition in experiment [3] came to 36%.

On to `CC(N[C@@H]1CCCC[C@H]1NC(=O)c1ccccc1Cl)c1cccc2ccccc12` (relative stereo), for which the inhibition in experiment [2] worked out at 68%; in experiment [3] it was 19%.

As for `CC(N[C@@H]1CCCC[C@H]1NC(=O)c1ccccn1)c1cccc2ccccc12` (relative stereo), the inhibition was 76% in experiment [2] and 35% in experiment [3].

Take `CC(N[C@@H]1CCCC[C@H]1NS(=O)(=O)c1ccc(Cl)c(Cl)c1)c1cccc2ccccc12` (relative stereo): the inhibition in experiment [2] amounted to 60%.

With `CC(N[C@@H]1CCCC[C@H]1NS(=O)(=O)c1ccc(Cl)c(Cl)c1Cl)c1cccc2ccccc12` (relative stereo), the inhibition in experiment [2] came to 59%.

Take `CC(N[C@@H]1CCCC[C@H]1NS(=O)(=O)c1ccc([N+](=O)[O-])cc1)c1ccc2ccccc2c1` (relative stereo): the inhibition in experiment [2] came out at 20%; in experiment [3], 1%.

With `CC(N[C@@H]1CCCC[C@H]1NS(=O)(=O)c1ccc([N+](=O)[O-])cc1)c1cccc2ccccc12` (relative stereo), in experiment [2], the inhibition was found to be 56%.

In the case of `CC(N[C@@H]1CCCC[C@H]1NS(=O)(=O)c1cccc(C(F)(F)F)c1)c1cccc2ccccc12` (relative stereo), the inhibition in experiment [2] was determined as 44%.

On to `CC(N[C@@H]1CCCC[C@H]1NS(=O)(=O)c1cccc(Cl)c1)c1cccc2ccccc12` (relative stereo), for which the inhibition in experiment [2] was determined as 60%.

Regarding `CC(N[C@H]1CCCC[C@@H]1NS(=O)(=O)c1ccc([N+](=O)[O-])cc1)c1ccc(-c2ccccc2)cc1` (relative stereo), the inhibition in experiment [2] was 7%.

As for `COc1ccc(OC)c(S(=O)(=O)N[C@@H]2CCCC[C@H]2NC(C)c2cccc3ccccc23)c1` (relative stereo), the inhibition in experiment [2] amounted to 0%.

In the case of `O=[N+]([O-])c1ccc(S(=O)(=O)N[C@@H]2CCCC[C@H]2NCc2cccc3ccccc23)cc1` (relative stereo), the inhibition in experiment [2] is 6%; in experiment [3], 1%.
